Assay results from different studies.
Each line is one published result; the experiments were not run side by side.
Target: G protein-coupled receptor kinase 6 (GRK6, Homo sapiens, UniProt P43250)

Structure (SMILES)	test	conditions	endpoint	result
Cc1sc(C(=O)NC2COC2)cc1-n1cc(NC(=O)Nc2c(F)cccc2Cl)cn1	enzyme activity, inhibitor	10 µM	remaining activity	91.5%
CC(C)(O)[C@H]1CC[C@H](Nc2ccc3ncc(-c4cccc(C(F)(F)F)c4)n3n2)CC1	enzyme activity, inhibitor	1 µM	remaining activity	90.6%
Cc1cnc(NC2CCOCC2)nc1-n1cnc(C(=O)NC(CN)c2cc(F)cc(Cl)c2)c1 (stereo not drawn)	enzyme activity, inhibitor, radiometric	1 µM	remaining activity	81%
Cc1ccc(NC(=O)c2ccc(C)c(C(F)(F)F)c2)cc1C#Cc1nn(C2CCC(O)CC2)c2ncnc(N)c12 (stereo not drawn)	cell-free assay	10 µM	remaining signal	100%
O=C1Nc2ccc(Cl)cc2C1=Cc1cc(Cl)c(O)c(Cl)c1	cell-free assay	0.5 µM	remaining signal	89.6%
CC(C)(C)c1nc2c(s1)c1nc(N)ncc1c1ccc(NS(=O)(=O)c3c(F)cccc3F)c(F)c12	enzyme activity, inhibitor, radiometric	1 µM	remaining activity	76%
CCN(CC)CCNC(=O)c1c(C)[nH]c(/C=C2\C(=O)Nc3ccc(F)cc32)c1C	enzyme activity, inhibitor	0.3 µM	inhibition	31%
O=C1NC(=O)c2cc(Nc3ccc(F)cc3)c(Nc3ccc(F)cc3)cc21	cell-free assay	0.5 µM	remaining signal	98.7%
CNC(=O)c1cc(Oc2ccc(NC(=O)Nc3ccc(Cl)c(C(F)(F)F)c3)cc2)ccn1	enzyme activity, inhibitor	10 µM	inhibition	1%
COc1cc2ncnc(Nc3ccc(Oc4ccccc4)cc3C)c2cc1OC	enzyme activity, inhibitor	1 µM	inhibition	0%
CCN(CC)c1ccc(C2=NNC(=O)CC2C)cc1[N+](=O)[O-] (stereo not drawn)	enzyme activity, inhibitor	10 µM	remaining activity	105%
Cc1ccc(Nc2nccc(N(C)c3ccc4c(C)n(C)nc4c3)n2)cc1S(N)(=O)=O	enzyme activity, inhibitor	0.3 µM	inhibition	11%
